Test results reported in ChEMBL document CHEMBL3044648, “Quantitative structure-activity relationships of monoterpenoid binding activities to the housefly GABA receptor” (2012).

Key:
Musca domestica = assay: Toxicity to Musca domestica (house fly) applied to pronotum assessed as compound level per fly causing insect mortality measured after 24 hr; assay type: functional
[1] = biological target: T1, GABA receptor subunit (Musca domestica) (UniProt Q75NA5); assay: Displacement of [3H]TBOB binding to GABA receptor in Musca domestica (house fly) heads homogenates assessed as [3H]TBOB binding at 500 uM incubated for 90 min by scintillation counting method
T1 sequence (whole entry): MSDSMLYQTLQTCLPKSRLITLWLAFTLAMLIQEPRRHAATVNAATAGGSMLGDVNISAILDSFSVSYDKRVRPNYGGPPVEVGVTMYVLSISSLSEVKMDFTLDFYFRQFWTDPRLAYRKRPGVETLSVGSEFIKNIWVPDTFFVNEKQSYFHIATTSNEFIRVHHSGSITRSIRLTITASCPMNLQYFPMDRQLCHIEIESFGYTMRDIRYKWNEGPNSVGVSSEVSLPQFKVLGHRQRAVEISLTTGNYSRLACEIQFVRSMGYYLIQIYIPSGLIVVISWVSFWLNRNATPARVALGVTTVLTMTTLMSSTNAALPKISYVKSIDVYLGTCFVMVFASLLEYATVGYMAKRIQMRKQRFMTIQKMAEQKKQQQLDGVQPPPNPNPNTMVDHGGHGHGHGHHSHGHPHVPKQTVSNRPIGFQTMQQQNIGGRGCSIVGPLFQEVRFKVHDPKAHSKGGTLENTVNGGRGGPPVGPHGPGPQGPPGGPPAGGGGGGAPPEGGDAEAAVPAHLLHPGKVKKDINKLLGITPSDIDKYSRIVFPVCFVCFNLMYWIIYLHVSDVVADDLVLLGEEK
Outline: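 House fly head membranes (homogenized in 10 mM Tris-HCl pH 7.5 with 0.25 M sucrose, pelleted at 25,000xg, resuspended in 10 mM phosphate pH 7.5 with 300 mM NaCl); 20 µg protein incubated 90 min at 20 °C with 4 nM [³H]-TBOB and 500 µM monoterpenoid; GF/B filtration; nonspecific binding with 100 µM picrotoxin; specific binding as % of untreated; at least three repeats, mean ± SEM.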

SMILES	LD50 (Musca domestica)	Activity [1]
C=CC(C)(O)CCC=C(C)C (stereo not given) [LINALOOL]	72.3 µg	124%
C=C(C)[C@H]1CC=C(C)CC1 [D-LIMONENE]	89.4 µg	86%
Cc1ccc(C(C)C)cc1O [CARVACROL]	60.1 µg	156%
Cc1ccc(C(C)C)c(O)c1	–	180%
Cc1ccc(C(C)C)cc1 [P-CYMENE]	94.7 µg	90%
CC(C)=C1CC[C@@H](C)CC1=O [PULEGONE]	92.2 µg	132%
C=CCc1ccc(O)c(OC)c1 [EUGENOL]	46.4 µg	88%
CC(C)C12CCC(C)(CC1)O2 [1,4-CINEOLE]	151.7 µg	117%
COC(=O)c1ccccc1O [METHYL SALICYLATE]	41.2 µg	103%
CC(C)[C@H]1CC[C@H](C)CC1=O (relative stereo)	–	86%
C=CCc1ccc2c(c1)OCO2 [SAFROLE]	18.3 µg	43%
CC12CCC(CC1)C(C)(C)O2 [EUCALYPTOL]	63.2 µg	122%
COc1cc(C=O)ccc1O [VANILLIN]	>500 µg	82%
O=C(O)/C=C/c1ccccc1	–	101%
CCC(=O)OCCc1ccccc1 [PHENETHYL PROPIONATE]	66.6 µg	95%
CC1CCC(C(C)C)C(O)C1 (stereo not given) [MENTHOL]	128.9 µg	80%
CC(C)=CCC[C@@H](C)CC=O [CITRONELLAL]	46.8 µg	92%
CC(C)=CCCC(C)CC(=O)O (stereo not given) [CITRONELLIC ACID]	25.2 µg	138%
C=C(C)C1CCC2(C)OC2C1 (stereo not given) [LIMONENE OXIDE]	67.8 µg	141%
O=Cc1ccc2c(c1)OCO2 [PIPERONAL]	36.1 µg	93%
CC1=CC[C@@H](C(C)(C)O)CC1	–	95%
CC12CCC(CC1=O)C2(C)C (stereo not given) [CAMPHOR]	149.5 µg	70%
